Rows were chosen to be rich in hits. Some 1.4% of all compounds tested hit in one or more screens of this group.
HTR5A ag ctr: HTR5A agonists in luminescence cell assay, primary screen, counter-screen for OPRM1-OPRD1 heterodimer agonist project, full-deck HTS; activation, % at 9.3 µM; 5-hydroxytryptamine receptor 5A (Homo sapiens), P47898; 340,000 compounds, 0.61% hits; cell-based; in the data active = activation mostly above about 9.5%, no sharp cut-off; inactive = mostly below about 7.6%;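 also: 0% = cells with vehicle only and 100% = reference agonist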
Target sequence (P47898 whole entry, looked up): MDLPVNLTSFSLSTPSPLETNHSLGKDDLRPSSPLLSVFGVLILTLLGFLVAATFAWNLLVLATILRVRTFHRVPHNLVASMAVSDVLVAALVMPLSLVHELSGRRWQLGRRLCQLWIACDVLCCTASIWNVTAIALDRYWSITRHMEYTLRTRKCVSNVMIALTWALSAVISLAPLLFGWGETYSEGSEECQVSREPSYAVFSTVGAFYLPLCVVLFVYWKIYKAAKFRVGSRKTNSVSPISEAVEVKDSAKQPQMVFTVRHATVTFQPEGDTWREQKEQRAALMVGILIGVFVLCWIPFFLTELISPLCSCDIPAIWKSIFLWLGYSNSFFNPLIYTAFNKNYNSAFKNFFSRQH
HTR5A inv ctr: HTR5A inverse agonists in luminescence cell assay, primary screen, counter-screen for OPRM1-OPRD1 heterodimer inverse agonist project, full-deck HTS; inhibition, % at 9.3 µM; HTR5A cell line, inverse agonism; 5-hydroxytryptamine receptor 5A (Homo sapiens), P47898; AID 504634, 2011; 340,000 compounds, 0.083% hits; in the data active = inhibition mostly above about 23%, no sharp cut-off; inactive = mostly below about 18%;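 also: 0% = cells with DMSO and 100% = no-cell wells with DMSO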
Lipid droplet: inhibitors of hepatocyte lipid droplet formation, primary screen, imaging, high-throughput imaging, BODIPY stain; AML12 mouse hepatocytes, oleate lipid droplets; inhibition, % at 6.5 µM; AID 1656, 2009; 240,000 compounds, 0.4% hits;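 active = lipid droplet intensity inhibited by at least 50%, with more than 500 cells counted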
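Assay system: AML12 mouse liver cells | Compound: 6.5 µM single-point dosing | Schedule: Overnight exposure | Technique: Fluorescence imaging, 20x objective, two fields per well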
MOR-DOR ag-1: agonists of OPRM1-OPRD1 heterodimerization, primary screen, cell-based, luminescence | cells | 340,000 compounds, 0.3% hits | activation, % at 9.3 µM | AID 504326, 2011;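 also: 0% = vehicle-treated cells and 100% = reference agonist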
MOR-DOR inv ag-1: inverse agonists of MOR-DOR heterodimerization, primary screen, cell-based, luminescence; cell-based MOR-DOR heterodimer luminescence, inverse agonism; inhibition, % at 9.3 µM; 340,000 compounds, 0.21% hits; AID 504357, 2011; in the data active = inhibition above about 22%, passing the limit was not always enough;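 also: 0% = cells with DMSO and 100% = wells without cells with DMSO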
Lipid drop inh: hepatocyte lipid droplet accumulation inhibitors, confirmation, imaging, AML12 mouse hepatocytes, single concentration, high-content; shares compounds with Lipid droplet; BODIPY lipid droplet imaging; droplets induced with 100 µM oleic acid; inhibition, % at 5.2 µM; 870 compounds, 65% hits;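 active = inhibition of lipid droplet metric at least 50%, with more than 300 cells in each of four replicates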;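 also: plate controls were DMSO with oleic acid for no effect and 5 µM Triacsin-C for full effect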
AML12 cytotox: AML12 hepatocyte cytotoxicity, counter-screen for hepatic lipid droplet formation project, imaging, DAPI nuclear morphology imaging | AML12 mouse hepatocytes; stronger effect = higher value; cells fed 100 µM oleate overnight | shares compounds with Lipid droplet | 870 compounds, 3% hits | z-score at 5 µM; in the data active = z-score above about 6.3;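 also: compound exposure lasted overnight at 37 °C before fixation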
AML12 tox ATP: AML12 hepatocyte cytotoxicity, confirmation, cytotoxicity control for hepatic lipid droplet formation project, cell-based, single concentration; shares compounds with Lipid droplet; AML12 mouse hepatocyte viability, ATP luminescence; cells loaded with 100 µM oleic acid; cytotoxicity, % at 50 µM; 530 tested, under 10 active;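 active = cytotoxicity above 50% in each of four replicates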;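 also: compound exposure lasted overnight at 37 °C before the ATP read; 0% = DMSO-treated cells and 100% = wells with no cells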
MOR-DOR ag conf: agonists of MOR-DOR heterodimerization, confirmation, cell-based, luminescence; 830 compounds, 45% hits; activation, % at 9.3 µM; cells, luminescence complementation; shares compounds with MOR-DOR ag-1;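 also: 0% = vehicle-treated cells and 100% = reference agonist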
HTR5A ag ctr2: HTR5A agonists in cells, counter-screen for OPRM1-OPRD1 heterodimer agonist project, cell-based, luminescence. shares compounds with MOR-DOR ag-1. HTR5A agonist counterscreen. activation, % at 9.3 µM. 830 compounds, 8% hits. AID 504905, 2011; in the data active = activation above about 17%;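 also: 0% = vehicle-treated cells and 100% = reference agonist response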
OPRM1-D1 inv cf: inverse agonists of MOR-DOR heterodimerization, confirmation, cell-based, luminescence; shares compounds with MOR-DOR inv ag-1; cells expressing OPRM1/OPRD1 heterodimer; inhibition, % at 9.3 µM; 580 compounds, 20% hits; AID 504900, 2011; in the data active = inhibition above about 32%;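 also: 0% = cells with DMSO and 100% = wells lacking cells with DMSO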
HTR5A inv ctr2: HTR5A inverse agonists, counter-screen for OPRM1-OPRD1 inverse agonist project, cell-based, luminescence | shares compounds with MOR-DOR inv ag-1 | HTR5A-expressing cells, inverse agonism | inhibition, % at 9.3 µM | 580 tested, under 10 active | AID 504914, 2011; call rule not given here;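 also: 0% = cells with DMSO and 100% = no-cell wells with DMSO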
MOR-DOR inv ag-2: inverse agonists of MOR-DOR heterodimerization, counter-screen for HTR5A inverse agonist project, cell-based, luminescence. AID 504912, 2011. 190 tested, under 10 active. U2OS counter-screen cells, complementation luminescence. shares compounds with HTR5A inv ctr. inhibition, % at 9.3 µM; call rule not given here;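 also: 0% = cells with DMSO and 100% = wells without cells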
HTR5A inv confrm: HTR5A inverse agonists, retest of hits, confirmation, cell-based, luminescence; shares compounds with HTR5A inv ctr; HTR5A-expressing cells, inverse agonism; inhibition, % at 9.3 µM; 190 tested, under 10 active; call rule not given here;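 also: 0% = cells with DMSO and 100% = no cells with DMSO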
MOR-DOR ag-2: OPRM1-OPRD1 heterodimerization promoters, counter-screen for HTR5A agonist project, cell-based, luminescence; activation, % at 9.3 µM; shares compounds with HTR5A ag ctr; U2OS counter-screen cells, complementation luminescence, 3 h; 800 compounds, 13% hits
HTR5A ag confirm: HTR5A agonists, retest of hits, confirmation, cell-based, luminescence | HTR5A agonist cell assay | activation, % at 9.3 µM | AID 504915, 2011 | shares compounds with HTR5A ag ctr | 800 compounds, 17% hits; in the data active = activation above about 17%;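 also: 0% = cells with vehicle only and 100% = full reference agonist response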
Numbers without * were called inactive; i = inactive; . = no result shown; ! = repeats disagree. Rule as the data show it, unless noted: active = activation above about 18%; inactive = the rest.

SMILES | HTR5A ag ctr | HTR5A inv ctr | Lipid droplet | MOR-DOR ag-1 | MOR-DOR inv ag-1 | MOR-DOR ag conf | HTR5A ag ctr2 | others
Cc1ccccc1OCc1n(CC(=O)OC2CC(C)CCC2C(C)C)c2ccccc2[n+]1C (stereo not given) | 18* | -51 | 54*! | 4 | -21 | . | . | Lipid drop inh=8;AML12 cytotox=-1.5;MOR-DOR ag-2=14;HTR5A ag confirm=7
COc1ccc(N2N=NN(C(C)C)C2=C(Cl)c2nnnn2-c2ccc(OC)cc2)cc1 | 0 | 2 | . | -2 | 10 | . | .
Cc1cc(NC(=O)CCC(=O)N(c2ccccc2)C(C(=O)NC2CCCC2)c2ccccc2F)no1 (stereo not given) | 2 | 6 | -1 | 2 | -12 | . | .
O=C(Nc1ccc2c(c1)CCC2)c1ncoc1-c1ccccc1F | -4 | 9 | 10 | 3 | -18 | . | .
Cc1ccc(S(=O)(=O)N2CCN(CN3C(=O)CC4(CCCC4)C3=O)CC2)cc1 | 1 | -27 | . | -1 | 6 | . | .
C(=N\Nc1nc(N2CCCCC2)nc(N2CCCCC2)n1)/c1c[nH]c2ccccc12 | 0 | -8 | -4 | 3 | -20 | . | .
Cc1occc1C(=O)N/N=C/c1ccc(-c2ccccc2)cc1 | 10 | -25 | -8 | 20* | -111 | 60* | 4
COc1ccccc1-n1cc(CN2CCN(C3CCCCC3)C(CCO)C2)cn1 (stereo not given) | 1 | -3 | 44 | -2 | 11 | . | .
CCCCN(C(=O)c1c(-c2ccccc2)noc1C)c1c(N)n(CCC)c(=O)[nH]c1=O | 2 | 14 | . | -2 | 7 | . | .
Cc1cc(N2CCN(C)CC2)ccc1NC(=O)c1ccc(-c2ccc(Cl)cc2)o1 | 2 | -5 | . | 26* | -136 | 44* | 1
COc1ccc(OC)c(NC(=O)c2cc(-c3cc(Cl)ccc3O)n[nH]2)c1 | 9 | -47 | . | 19* | -112 | 0 | 12
Cc1ccc(C)c(NC(=S)NC(NC(=O)Cc2cccc3ccccc23)C(Cl)(Cl)Cl)c1 (stereo not given) | 3 | 9 | -1 | 27* | -156 | 4 | 4
COc1ccc(C(CNC(=O)c2cccc(S(=O)(=O)Nc3ccc(F)cc3)c2)N2CCCCC2)cc1 (stereo not given) | -3 | -6 | . | -2 | 9 | . | .
COc1ccc(/C=C/C(=O)Nc2ccccc2C(=O)NCC(c2ccc(OC)cc2)N(C)C)cc1 (stereo not given) | 6 | -15 | 2 | 22* | -117 | -1 | -1
O=C(CNC(=O)c1ccccc1F)N/N=C/c1cccnc1 | -1 | 3 | -16 | -1 | 6 | . | .
Cc1ccc(NC(=O)c2cc(S(=O)(=O)N3CCCCC3)c[nH]2)cc1C | -2 | 6 | 0 | 30* | -177 | 14 | 9
COc1ccc2[nH]c(C)c(CCNC(=S)Nc3cccc(C)c3)c2c1 | -5 | 13 | -7 | -2 | 11 | . | .
Cc1cc(N(CCO)CCO)ccc1N=Nc1cc(F)ccc1F | -10 | 27* | 115* | -4 | 21 | . | . | Lipid drop inh=112*;AML12 cytotox=0.88;AML12 tox ATP=20;MOR-DOR inv ag-2=-6;HTR5A inv confrm=12
CCOC(=O)C1(Cc2ccc(Cl)cc2)CCN(Cc2cn(CC)nc2C)CC1 | 6 | -18 | -17 | 21* | -102 | 11 | 0
CC(NCc1cc(Br)ccc1OCC(=O)NCc1ccccc1)c1ccccc1 (stereo not given) | 1 | -2 | -1 | 33* | -169 | 19* | 4
O=C(Nc1ccc(Br)cc1)Nn1cnnc1 | 0 | 5 | 2 | -1 | 5 | . | .
CC1CCN(c2ccc(/C=C(\C#N)c3nn(-c4ccccc4)c(N)c3C#N)cc2[N+](=O)[O-])CC1 | 0 | -3 | -10 | -5 | 21 | . | .
CN(C1=C(NC(=O)c2ccc(Cl)cc2)C(=O)c2ccccc2C1=O)c1ccccc1 | -2 | 19 | 69* | -6 | 39* | . | . | Lipid drop inh=91*;AML12 cytotox=-0.93;OPRM1-D1 inv cf=-19;HTR5A inv ctr2=-9
CSc1ccccc1NC(=O)CSc1nnc(COc2ccccc2)o1 | -2 | 6 | -6 | -1 | 10 | . | .
CCOc1ccc(NC(=O)c2[nH]c(C)c(C(C)=O)c2C)cc1 | -1 | 3 | -17 | -2 | 9 | . | .
Cc1ncccc1C(=O)N1CCCC(C(=O)c2ccc3c4c(cccc24)CC3)C1 (stereo not given) | -2 | 9 | -58 | -3 | 15 | . | .

Assay outcomes deposited in PubChem BioAssay by several laboratories.
